Laboratory results as given in ChEMBL document CHEMBL2417419, “Synthesis and quantitative structure-activity relationship of imidazotetrazine prodrugs with activity independent of O6-methylguanine-DNA-methyltransferase, DNA mismatch repair, and p53” (J Med Chem, 2013).
Each block holds one compound with its values, some of them ahead of it. Calls of active or inactive are those of the source. The calls are words filed in the database; no cut-off is given here.

What was measured:
[1] = system: A2780/CP70; experiment: (§1) Chemosensitization of MMR-deficient human A2780/CP70 cells after 5 days by MTT assay; format: functional, cell-based
[2] = system: A2780/CP70; experiment: (§2) Chemoseinsitizatioin of MMR-deficieint humain A2780/CP70 cells after 5 days by MTT assay in preseince of MGMT iinactivator PaTriin2; format: functional, cell-based; settings: Homo sapiens
In short: (§3)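 Cells plated at 1×10^3 per well and left overnight at 37 °C in 5% CO2 to adhere. Medium was then replaced with fresh medium holding compound (0 controls to 250 µM; DMSO stock, final DMSO <0.1% v/v) plus 10 µM PaTrin2 to inactivate MGMT. Survival was read by MTT after 5 days at 37 °C.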

[3] = system: A2780; experiment: Ratio of IC50 for MMR-deficient human A2780/CP70 cells to IC50 for human A2780 cells in presence of MGMT inactivator PaTrin2; format: functional
[4] = system: A2780; experiment: Chemosensitization of human A2780 cells after 5 days by MTT assay; format: functional, cell-based; settings: A2780, 120 h
[5] = system: A2780; experiment: Ratio of IC50 for human A2780 cells to IC50 for human A2780 cells in presence of MGMT inactivator PaTrin2; format: functional
[6] = system: HCT-116; experiment: Chemosensitization of human HCT116 cells expressing p53 after 5 days by MTT assay; format: functional, cell-based; settings: HCT-116, 120 h
In short: (§4)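 Cells were seeded at 1×10^3 per well and incubated overnight (37 °C, 5% CO2) to attach, then given fresh medium with compound at 0 (control) to 250 µM. Compounds were dissolved in DMSO, final DMSO <0.1% v/v, with no PaTrin2. MTT survival was measured after 5 days at 37 °C. Isogenic HCT116 p53+/+ and p53−/− pair used.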

[7] = system: HCT-116; experiment: Chemosensitization of p53-deficient human HCT116 cells after 5 days by MTT assay; format: functional, cell-based; settings: HCT-116, 120 h; in short: as §4
[8] = system: HCT-116; experiment: Ratio of IC50 for human HCT116 cells expressing p53 to IC50 for p53-deficient human HCT116 cells; format: functional
[9] = system: SNB-19; experiment: Chemosensitization of human SNB19 cells expressing MGMT after 5 days by MTT assay; format: functional, cell-based; settings: SNB-19, 120 h, in the assay text read “Cyquant assay” for “MTT assay”
[10] = system: A2058; experiment: Chemosensitization of human A2058 cells after 5 days by MTT assay; format: functional, cell-based; settings: A2058, 120 h, in the assay text read “Cyquant assay” for “MTT assay”
[11] = as §1; format: functional, cell-based; settings: A2780/CP70, 120 h
[12] = as §2; format: functional, cell-based; settings: Homo sapiens, A2780/CP70, 120 h; in short: as §3
[13] = Half life of the compound at pH 7.4; format: physicochemical
[14] = system: SNB-19; experiment: Chemosensitization of MGMT-deficient human SNB19 cells after 5 days by MTT assay; format: functional, cell-based; settings: SNB-19, 120 h, in the assay text read “Cyquant assay” for “MTT assay”
[15] = system: A2780; experiment: Chemosensitization of human A2780 cells after 5 days by MTT assay in presence of MGMT inactivator PaTrin2; format: functional, cell-based; settings: A2780, 120 h; in short: as §3
[16] = system: A2058; experiment: Ratio of temozolomide IC50 to compound IC50 for human A2058 cells; format: functional

Structure (SMILES): CN(CCn1nnc2c(C(N)=O)ncn2c1=O)c1ccc([N+](=O)[O-])cc1
- Activity [1]: Active
- Activity [2]: Active
- Ratio IC50 [3]: 2.8
- IC50 [4]: 22 µM
- Ratio IC50 [5]: 1.1

Structure (SMILES): CN(CCn1nnc2c(C(N)=O)ncn2c1=O)c1ccc(F)cc1
- Activity [1]: Active
- Activity [2]: Active
- Ratio IC50 [3]: 2.8
- IC50 [4]: 22 µM
- Ratio IC50 [5]: 1.1

Structure (SMILES): NC(=O)c1ncn2c(=O)n(CCCl)nnc12 [MITOZOLOMIDE]
- IC50 [6]: 60 µM
- IC50 [7]: 17.9 µM
- Ratio IC50 [8]: 3.4

Structure (SMILES): CN(CCn1nnc2c(C(N)=O)ncn2c1=O)c1ccc(Cl)cc1
- Activity [1]: Active
- Activity [2]: Active
- Ratio IC50 [3]: 2.8
- IC50 [4]: 22 µM
- IC50 [6]: 55 µM
- Ratio IC50 [5]: 1.1
- IC50 [7]: 35.8 µM
- Ratio IC50 [8]: 1.5

Structure (SMILES): Cc1ccc(N(CCn2nnc3c(C(N)=O)ncn3c2=O)CCn2nnc3c(C(N)=O)ncn3c2=O)cc1
- Activity [1]: Active
- Activity [2]: Active
- Ratio IC50 [3]: 5
- IC50 [4]: 1 µM
- IC50 [6]: 6.2 µM
- Ratio IC50 [5]: 0.5
- IC50 [7]: 4.4 µM
- Ratio IC50 [8]: 1.4

Structure (SMILES): Cc1ccc(N(C)CCn2nnc3c(C(N)=O)ncn3c2=O)cc1
- Activity [1]: Active
- Activity [2]: Active
- Ratio IC50 [3]: 2.8
- IC50 [4]: 22 µM
- Ratio IC50 [5]: 1.1

Structure (SMILES): CN(CCn1nnc2c(C(N)=O)ncn2c1=O)c1ccccc1
- Activity [1]: Active
- Activity [2]: Active
- Ratio IC50 [3]: 2.8
- IC50 [4]: 22 µM
- Ratio IC50 [5]: 1.1

- half-life [13]: 1.24 h
Structure (SMILES): Cn1nnc2c(C(N)=O)ncn2c1=O [TEMOZOLOMIDE]
- IC50 [9]: > 250 µM
- IC50 [10]: 35.5 µM
- IC50 [11]: > 250 µM
- IC50 [12]: 231 µM
- Ratio IC50 [3]: >27
- IC50 [4]: > 250 µM
- IC50 [14]: 37 µM
- Ratio IC50 [5]: >30
- IC50 [15]: 8.5 µM

Structure (SMILES): NC(=O)c1ncn2c(=O)n(CCN(CCn3nnc4c(C(N)=O)ncn4c3=O)c3ccccc3)nnc12
- Activity [1]: Active
- Activity [2]: Active
- Ratio IC50 [3]: 5
- IC50 [4]: 1 µM
- IC50 [6]: 5.5 µM
- Ratio IC50 [5]: 0.5
- IC50 [7]: 4.8 µM
- Ratio IC50 [8]: 1.1

Structure (SMILES): NC(=O)c1ncn2c(=O)n(CCNc3ccc(Cl)cc3)nnc12
- IC50 [9]: > 100 µM
- IC50 [10]: > 100 µM
- Activity [1]: Active
- Activity [2]: Active
- Ratio IC50 [3]: 2.8
- IC50 [4]: 22 µM
- IC50 [6]: 13.2 µM
- IC50 [14]: 77 µM
- Ratio IC50 [5]: 1.1
- IC50 [7]: 9.5 µM
- Ratio IC50 [8]: 1.4

Structure (SMILES): NC(=O)c1ncn2c(=O)n(CCN(CCn3nnc4c(C(N)=O)ncn4c3=O)c3ccc(Cl)cc3)nnc12
- Activity [1]: Active
- Activity [2]: Active
- Ratio IC50 [3]: 5
- IC50 [4]: 1 µM
- Ratio IC50 [5]: 0.5

Structure (SMILES): COc1ccc(N(C)CCn2nnc3c(C(N)=O)ncn3c2=O)c([N+](=O)[O-])c1
- Activity [1]: Active
- Activity [2]: Active
- Ratio IC50 [3]: 2.8
- IC50 [4]: 22 µM
- Ratio IC50 [5]: 1.1

Structure (SMILES): CC(C)(C)OC(=O)N(CCn1nnc2c(C(N)=O)ncn2c1=O)c1ccc(Cl)cc1
- Activity [1]: Active
- Activity [2]: Active
- Ratio IC50 [3]: 2.8
- IC50 [4]: 22 µM
- Ratio IC50 [5]: 1.1

Structure (SMILES): Cc1ccc(N(C)CCn2nnc3c(C(N)=O)ncn3c2=O)cc1[N+](=O)[O-]
- Activity [1]: Active
- Activity [2]: Active
- Ratio IC50 [3]: 2.8
- IC50 [4]: 22 µM
- Ratio IC50 [5]: 1.1

Structure (SMILES): NC(=O)c1ncn2c(=O)n(CCN(CCn3nnc4c(C(N)=O)ncn4c3=O)c3ccc(F)cc3)nnc12
- Ratio IC50 [16]: 10
- IC50 [9]: 12 µM
- IC50 [10]: 5.5 µM
- Activity [1]: Active
- Activity [2]: Active
- Ratio IC50 [3]: 5
- IC50 [4]: 1 µM
- IC50 [6]: 28 µM
- IC50 [14]: 11 µM
- Ratio IC50 [5]: 0.5
- IC50 [7]: 17 µM
- Ratio IC50 [8]: 1.6

Structure (SMILES): COc1ccc(N(CCn2nnc3c(C(N)=O)ncn3c2=O)CCn2nnc3c(C(N)=O)ncn3c2=O)cc1
- Ratio IC50 [16]: 10
- IC50 [9]: 7 µM
- IC50 [10]: 2.5 µM
- Activity [1]: Active
- Activity [2]: Active
- Ratio IC50 [3]: 5
- IC50 [4]: 1 µM
- IC50 [6]: 7.6 µM
- IC50 [14]: 6.6 µM
- Ratio IC50 [5]: 0.5
- IC50 [7]: 9.9 µM
- Ratio IC50 [8]: 0.8

Structure (SMILES): COc1ccc(N(CCn2nnc3c(C(N)=O)ncn3c2=O)CCn2nnc3c(C(N)=O)ncn3c2=O)c([N+](=O)[O-])c1
- Activity [1]: Active
- Activity [2]: Active
- Ratio IC50 [3]: 5
- IC50 [4]: 1 µM
- Ratio IC50 [5]: 0.5
